The nature of assay [1]: Inhibition of PKA at 10 uM by HTRF assay relative to control. In outline: (§1)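 HTRF kinase assay, one panel of kinases. Inhibitor stock 50 µM in 100% DMSO; tested at 10 µM. ATP and substrate at final levels near Km. Final buffer: 50 mM Hepes/NaOH pH 7.4, 40 µM Na3VO4, 0.005% Tween-20, 1 mM DTT, MnCl2 or MgCl2 at kinase-dependent levels. Started by adding ATP/substrate. Reaction run at room temperature, time varied by kinase. Detection mix in 50 mM Hepes pH 7.4, 0.1% BSA, 150 mM KF, incubated ≥1 h at room temperature. Activity expressed as % of uninhibited control; n=2.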
On the technique in general: TR-FRET usually uses a lanthanide donor and a delayed reading to cut background.

Assay [2] has as its target T1, Mitogen-activated protein kinase 12 (Homo sapiens) (UniProt P53778).
T1 sequence (whole entry): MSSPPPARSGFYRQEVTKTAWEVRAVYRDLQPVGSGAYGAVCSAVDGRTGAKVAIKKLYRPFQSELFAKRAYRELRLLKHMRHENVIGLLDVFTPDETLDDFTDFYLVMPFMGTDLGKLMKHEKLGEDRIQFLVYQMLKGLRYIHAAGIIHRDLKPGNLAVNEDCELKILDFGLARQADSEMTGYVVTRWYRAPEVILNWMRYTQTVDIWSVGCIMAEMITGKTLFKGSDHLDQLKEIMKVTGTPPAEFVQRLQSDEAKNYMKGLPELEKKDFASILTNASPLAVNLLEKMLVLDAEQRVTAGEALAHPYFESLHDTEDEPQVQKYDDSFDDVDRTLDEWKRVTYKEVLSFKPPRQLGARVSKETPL
Nature of the assay: Inhibition of p38-gamma at 10 uM by HTRF assay relative to control. The essentials: as §1

Assay [3] deals with Mitogen-activated protein kinase 9 (Homo sapiens) (UniProt P45984). Nature of the assay: Inhibition of JNK2 at 10 uM by HTRF assay relative to control. In outline: as §1
For assay [4], the target named is Calcium/calmodulin-dependent protein kinase type II subunit alpha (Homo sapiens) (UniProt Q9UQM7). Put plainly: Inhibition of CaMK2alpha at 10 uM by HTRF assay relative to control. The essentials:
as §1

Assay [5] concerns the target Focal adhesion kinase 1 (Homo sapiens) (UniProt Q05397). Nature of the assay: Inhibition of FAK at 10 uM by HTRF assay relative to control. The essentials: as §1
For assay [6], the target named is Platelet-derived growth factor receptor beta (Homo sapiens) (UniProt P09619). Put plainly: Inhibition of PDGFRbeta at 10 uM by HTRF assay relative to control. The essentials:
as §1

Assay [7] has as its target 3-phosphoinositide-dependent protein kinase 1 (Homo sapiens) (UniProt O15530). Put plainly: Inhibition of PDK1 at 10 uM by HTRF assay relative to control.
Assay [8] deals with Insulin-like growth factor 1 receptor (Homo sapiens) (UniProt P08069). Put plainly: Inhibition of IGF1R at 10 uM by HTRF assay relative to control. In outline:
as §1

Assay [9] deals with RAC-alpha serine/threonine-protein kinase (Homo sapiens) (UniProt P31749). Put plainly: Inhibition of AKT1/PKBalpha at 10 uM by HTRF assay relative to control. The essentials: as §1
Assay [10] has as its target Mitogen-activated protein kinase 1 (Homo sapiens) (UniProt P28482). Put plainly: Inhibition of ERK2 at 10 uM by HTRF assay relative to control. In outline: as §1
In assay [11] the target is Fibroblast growth factor receptor 1 (Homo sapiens) (UniProt P11362). Put plainly: Inhibition of FGFR1 at 10 uM by HTRF assay relative to control. The essentials: as §1
Sequence of Fibroblast growth factor receptor 1 (Homo sapiens) (P11362 22-822 limits assumed): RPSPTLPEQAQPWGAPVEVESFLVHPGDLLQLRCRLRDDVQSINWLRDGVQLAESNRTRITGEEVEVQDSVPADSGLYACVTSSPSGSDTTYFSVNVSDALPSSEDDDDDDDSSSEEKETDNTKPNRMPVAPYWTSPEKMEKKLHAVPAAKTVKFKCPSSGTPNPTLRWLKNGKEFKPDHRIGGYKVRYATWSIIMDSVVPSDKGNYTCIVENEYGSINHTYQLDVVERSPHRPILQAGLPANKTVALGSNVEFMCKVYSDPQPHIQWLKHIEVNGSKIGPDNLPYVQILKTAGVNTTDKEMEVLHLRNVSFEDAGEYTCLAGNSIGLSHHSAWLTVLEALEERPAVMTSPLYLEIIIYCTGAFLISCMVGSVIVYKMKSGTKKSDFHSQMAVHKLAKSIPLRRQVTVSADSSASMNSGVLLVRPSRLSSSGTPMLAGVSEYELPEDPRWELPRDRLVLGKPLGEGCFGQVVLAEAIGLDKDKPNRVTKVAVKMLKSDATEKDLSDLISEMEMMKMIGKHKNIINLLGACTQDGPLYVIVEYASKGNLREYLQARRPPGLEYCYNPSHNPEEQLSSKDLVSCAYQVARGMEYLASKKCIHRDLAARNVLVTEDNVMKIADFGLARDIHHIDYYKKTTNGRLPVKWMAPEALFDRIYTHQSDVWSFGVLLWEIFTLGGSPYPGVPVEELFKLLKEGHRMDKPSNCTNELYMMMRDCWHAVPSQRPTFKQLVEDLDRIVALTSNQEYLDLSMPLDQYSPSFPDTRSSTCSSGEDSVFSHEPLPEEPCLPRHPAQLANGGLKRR
Assay [12] in a line: Inhibition of AMPKalpha at 10 uM by HTRF assay relative to control. In outline: as §1
For assay [13], the target named is Ribosomal protein S6 kinase alpha-3 (Homo sapiens) (UniProt P51812). Nature of the assay: Inhibition of RSK2 at 10 uM by HTRF assay relative to control. In outline: as §1
A short description of assay [14]: Inhibition of IRK at 10 uM by HTRF assay relative to control. In outline: as §1
In assay [15] the target is Tyrosine-protein kinase ABL1 (Homo sapiens) (UniProt P00519). Put plainly: Inhibition of Abl at 10 uM by HTRF assay relative to control. The essentials: as §1
The target of assay [16] is T2, Tyrosine-protein kinase ZAP-70 (Homo sapiens) (UniProt P43403).
T2 sequence (whole entry): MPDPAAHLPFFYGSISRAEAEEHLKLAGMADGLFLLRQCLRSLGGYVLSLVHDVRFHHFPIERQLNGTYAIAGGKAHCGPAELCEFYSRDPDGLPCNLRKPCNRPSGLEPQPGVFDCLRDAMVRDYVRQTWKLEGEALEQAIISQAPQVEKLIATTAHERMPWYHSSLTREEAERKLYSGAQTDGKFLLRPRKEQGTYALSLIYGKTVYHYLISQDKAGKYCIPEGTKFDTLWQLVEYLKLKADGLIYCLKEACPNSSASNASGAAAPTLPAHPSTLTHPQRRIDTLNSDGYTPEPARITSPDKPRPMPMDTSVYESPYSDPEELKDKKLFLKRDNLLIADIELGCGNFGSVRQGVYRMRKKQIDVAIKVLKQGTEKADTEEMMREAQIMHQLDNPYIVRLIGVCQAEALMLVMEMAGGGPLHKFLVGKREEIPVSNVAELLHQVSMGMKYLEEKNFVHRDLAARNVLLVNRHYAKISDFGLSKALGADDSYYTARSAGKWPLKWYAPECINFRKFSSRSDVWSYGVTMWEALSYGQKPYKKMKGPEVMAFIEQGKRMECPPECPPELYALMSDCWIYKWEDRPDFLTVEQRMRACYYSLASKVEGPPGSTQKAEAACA
Put plainly: Inhibition of ZAP70 at 10 uM by HTRF assay relative to control. The essentials: as §1

Assay [17] concerns the target MAP kinase-activated protein kinase 2 (Homo sapiens) (UniProt P49137). Nature of the assay: Inhibition of MAPKAPK2 at 10 uM by HTRF assay relative to control. The essentials:
as §1

Assay [18] concerns the target Protein-tyrosine kinase 6 (Homo sapiens) (UniProt Q13882). Put plainly: Inhibition of Brk at 10 uM by HTRF assay relative to control. In outline:
as §1

Drawing on ChEMBL document CHEMBL1150387, “Development and experimental validation of a docking strategy for the generation of kinase-targeted libraries” (J Med Chem, 2008), this text covers inhibition for 10 molecules.

Sequence of Focal adhesion kinase 1 (Homo sapiens) (Q05397 2-1052 limits assumed): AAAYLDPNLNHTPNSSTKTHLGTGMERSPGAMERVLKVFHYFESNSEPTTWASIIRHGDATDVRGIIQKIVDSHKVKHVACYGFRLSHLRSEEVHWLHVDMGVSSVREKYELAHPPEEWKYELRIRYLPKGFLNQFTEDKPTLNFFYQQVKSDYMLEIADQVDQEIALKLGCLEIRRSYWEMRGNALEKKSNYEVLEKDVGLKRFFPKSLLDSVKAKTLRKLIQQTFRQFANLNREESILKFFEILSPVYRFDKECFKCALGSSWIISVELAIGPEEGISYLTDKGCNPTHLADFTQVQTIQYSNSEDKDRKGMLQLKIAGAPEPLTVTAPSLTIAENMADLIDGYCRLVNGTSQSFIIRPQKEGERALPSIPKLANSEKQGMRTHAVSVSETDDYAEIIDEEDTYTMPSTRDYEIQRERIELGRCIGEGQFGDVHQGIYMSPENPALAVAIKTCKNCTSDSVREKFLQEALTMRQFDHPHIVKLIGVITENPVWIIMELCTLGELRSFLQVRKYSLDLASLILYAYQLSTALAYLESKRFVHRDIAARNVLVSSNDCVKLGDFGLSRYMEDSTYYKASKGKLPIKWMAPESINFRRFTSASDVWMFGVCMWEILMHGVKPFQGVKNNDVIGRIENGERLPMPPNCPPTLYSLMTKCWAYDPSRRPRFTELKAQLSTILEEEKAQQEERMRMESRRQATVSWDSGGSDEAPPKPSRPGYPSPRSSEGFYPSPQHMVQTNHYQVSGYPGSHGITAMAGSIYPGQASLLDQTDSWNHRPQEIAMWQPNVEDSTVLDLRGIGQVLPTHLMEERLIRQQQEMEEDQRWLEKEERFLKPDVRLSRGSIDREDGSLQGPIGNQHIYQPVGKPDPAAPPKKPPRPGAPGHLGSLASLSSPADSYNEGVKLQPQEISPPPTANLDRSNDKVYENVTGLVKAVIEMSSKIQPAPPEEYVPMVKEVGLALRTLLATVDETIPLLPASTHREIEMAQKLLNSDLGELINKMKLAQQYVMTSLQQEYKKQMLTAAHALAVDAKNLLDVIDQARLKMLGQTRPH
Sequence of Calcium/calmodulin-dependent protein kinase type II subunit alpha (Homo sapiens) (Q9UQM7 whole entry): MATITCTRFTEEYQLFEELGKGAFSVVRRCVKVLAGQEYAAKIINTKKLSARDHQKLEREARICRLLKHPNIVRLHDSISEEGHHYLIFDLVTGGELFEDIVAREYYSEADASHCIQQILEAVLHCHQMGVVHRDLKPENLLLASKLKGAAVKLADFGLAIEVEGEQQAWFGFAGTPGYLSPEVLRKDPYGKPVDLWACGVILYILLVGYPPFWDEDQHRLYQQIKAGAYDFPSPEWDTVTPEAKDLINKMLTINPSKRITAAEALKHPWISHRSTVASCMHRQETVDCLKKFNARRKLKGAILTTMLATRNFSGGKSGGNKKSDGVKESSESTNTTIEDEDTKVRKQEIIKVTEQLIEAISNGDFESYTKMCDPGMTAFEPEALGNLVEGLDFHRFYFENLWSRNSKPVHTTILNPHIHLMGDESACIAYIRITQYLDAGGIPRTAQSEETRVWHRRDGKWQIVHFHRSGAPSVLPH
Sequence of Insulin-like growth factor 1 receptor (Homo sapiens) (P08069 31-736 limits assumed): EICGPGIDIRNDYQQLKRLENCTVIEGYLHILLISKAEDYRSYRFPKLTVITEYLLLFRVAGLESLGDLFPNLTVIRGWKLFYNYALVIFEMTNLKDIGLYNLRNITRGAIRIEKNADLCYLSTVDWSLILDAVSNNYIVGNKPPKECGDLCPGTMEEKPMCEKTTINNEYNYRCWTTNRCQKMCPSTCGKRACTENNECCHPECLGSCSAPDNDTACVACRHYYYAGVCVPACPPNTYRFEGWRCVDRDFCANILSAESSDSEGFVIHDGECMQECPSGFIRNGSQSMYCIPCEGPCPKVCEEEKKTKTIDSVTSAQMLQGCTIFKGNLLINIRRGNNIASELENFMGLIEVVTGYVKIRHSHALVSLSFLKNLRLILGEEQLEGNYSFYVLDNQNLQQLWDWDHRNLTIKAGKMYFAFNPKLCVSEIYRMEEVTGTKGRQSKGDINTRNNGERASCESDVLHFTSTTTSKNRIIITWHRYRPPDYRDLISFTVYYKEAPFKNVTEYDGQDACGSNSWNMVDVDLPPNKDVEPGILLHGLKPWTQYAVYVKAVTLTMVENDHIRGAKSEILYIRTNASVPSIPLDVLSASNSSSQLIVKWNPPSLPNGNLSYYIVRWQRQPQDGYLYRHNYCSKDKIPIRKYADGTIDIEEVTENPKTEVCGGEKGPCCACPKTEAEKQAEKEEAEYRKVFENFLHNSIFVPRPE
Sequence of Insulin-like growth factor 1 receptor (Homo sapiens) (P08069 741-1367 limits assumed): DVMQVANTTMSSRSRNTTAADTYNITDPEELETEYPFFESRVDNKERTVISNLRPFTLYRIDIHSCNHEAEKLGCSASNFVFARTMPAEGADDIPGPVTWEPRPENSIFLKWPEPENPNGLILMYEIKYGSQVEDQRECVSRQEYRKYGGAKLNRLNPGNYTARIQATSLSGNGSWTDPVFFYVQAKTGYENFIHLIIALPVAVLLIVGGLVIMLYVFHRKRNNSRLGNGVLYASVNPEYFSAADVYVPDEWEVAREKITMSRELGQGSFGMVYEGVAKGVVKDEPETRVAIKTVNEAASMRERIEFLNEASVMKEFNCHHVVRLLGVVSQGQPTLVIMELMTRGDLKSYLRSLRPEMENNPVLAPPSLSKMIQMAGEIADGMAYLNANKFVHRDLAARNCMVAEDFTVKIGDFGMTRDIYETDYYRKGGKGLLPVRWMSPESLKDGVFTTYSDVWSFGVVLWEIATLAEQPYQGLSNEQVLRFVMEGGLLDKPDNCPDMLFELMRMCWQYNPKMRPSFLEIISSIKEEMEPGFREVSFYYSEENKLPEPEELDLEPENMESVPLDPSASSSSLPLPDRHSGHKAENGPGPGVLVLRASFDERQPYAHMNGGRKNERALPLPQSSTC
Sequence of Platelet-derived growth factor receptor beta (Homo sapiens) (P09619 whole entry): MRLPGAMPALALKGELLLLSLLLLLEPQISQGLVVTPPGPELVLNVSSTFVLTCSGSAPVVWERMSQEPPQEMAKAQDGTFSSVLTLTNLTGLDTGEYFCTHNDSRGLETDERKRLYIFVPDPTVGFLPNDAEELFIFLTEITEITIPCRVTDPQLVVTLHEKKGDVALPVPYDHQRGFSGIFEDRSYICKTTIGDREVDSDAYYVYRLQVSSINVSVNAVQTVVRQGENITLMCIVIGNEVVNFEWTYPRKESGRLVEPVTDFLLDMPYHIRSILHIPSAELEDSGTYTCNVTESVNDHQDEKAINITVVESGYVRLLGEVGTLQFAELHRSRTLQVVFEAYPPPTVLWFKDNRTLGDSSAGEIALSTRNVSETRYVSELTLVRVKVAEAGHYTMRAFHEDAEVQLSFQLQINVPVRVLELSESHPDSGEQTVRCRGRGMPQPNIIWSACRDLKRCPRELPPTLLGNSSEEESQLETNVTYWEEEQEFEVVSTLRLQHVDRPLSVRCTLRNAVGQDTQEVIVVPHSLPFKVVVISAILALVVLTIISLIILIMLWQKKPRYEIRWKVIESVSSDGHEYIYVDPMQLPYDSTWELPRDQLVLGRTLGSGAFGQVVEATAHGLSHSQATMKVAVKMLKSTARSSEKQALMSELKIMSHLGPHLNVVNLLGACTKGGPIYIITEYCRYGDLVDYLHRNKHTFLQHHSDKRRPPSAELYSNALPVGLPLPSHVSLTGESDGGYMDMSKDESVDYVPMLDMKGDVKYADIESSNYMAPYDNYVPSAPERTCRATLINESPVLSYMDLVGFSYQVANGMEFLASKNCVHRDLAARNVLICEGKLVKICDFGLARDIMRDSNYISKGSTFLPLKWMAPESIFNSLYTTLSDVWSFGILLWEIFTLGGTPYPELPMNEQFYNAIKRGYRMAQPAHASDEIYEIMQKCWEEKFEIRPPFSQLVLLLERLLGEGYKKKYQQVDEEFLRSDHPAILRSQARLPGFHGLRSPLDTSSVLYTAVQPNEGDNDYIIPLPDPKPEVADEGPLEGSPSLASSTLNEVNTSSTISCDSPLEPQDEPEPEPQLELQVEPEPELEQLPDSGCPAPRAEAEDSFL

Broadly, the inhibition is the share of the control response that was lost under treatment. Consider `O=C(c1nc(SCc2ccc(Cl)cc2)n2ccccc12)N1CCN(c2cc(Nc3cccc(Br)c3)ncn2)CC1`, for which the inhibition in [1] came out at 1%; in assay [2], 0%; in [3], 3%; in [4], 0%; in [5], 1%; in assay [6] it was 10%. Further, the inhibition in assay [7] amounted to 0%; in assay [8] it was 0%; in assay [9], 0%; in assay [10] it was 1%; in assay [11] it was 14%; in assay [12], 5%. Also, the inhibition worked out at 0% in assay [13]; 0% in [14]; 10% in assay [15]; 1% in assay [16]; 2% in [17]; 24% in [18].

As to `COC[C@@H]1CCCN1C(=O)C1CCCN1c1cc(Nc2cccc(Br)c2)ncn1` (stereo not given in full), the inhibition amounted to 8% in [1]; 0% in [2]; 0% in [3]; 0% in assay [4]; 5% in assay [5]; 6% in [6]. The inhibition in assay [7], in assay [8], in [9], in [10], in assay [11] and in [12] was 0% each time. Moreover, the inhibition in [13] was found to be 0%; in assay [14] it was 0%; in assay [15], 7%; in assay [16], 0%; in [17], 0%; in assay [18], 3%.

For the molecule `O=C(C1CCN(c2nccc(Nc3ccccc3)n2)CC1)N1CC[C@@H](O)C1`, the inhibition in [1] is 0%; in assay [2] it was 0%; in assay [3], 5%; in assay [4], 0%; in [5] it was 0%; in assay [6], 6%. Besides, the inhibition worked out at 2% in [7]; 0% in [8]; 0% in assay [9]; 0% in [10]; 4% in [11]; 7% in [12]. Also, the inhibition in assay [13] worked out at 0%; in [14] it was 0%; in [15], 8%; in [16], 3%; in assay [17], 4%; in assay [18], 4%.

Take `Cc1cccc(N(C)c2cc(Nc3cccc(C(=O)N4CCCC5CCCCC54)c3)ncn2)c1` (stereo not given): the inhibition in assay [1] worked out at 0%; in assay [2] it was 1%; in assay [3], 0%; in [4], 0%; in [5] it was 8%; in assay [6], 5%. Further, the inhibition in assay [7] was determined as 0%; in [8] it was 0%; in [9], 6%; in [10] it was 0%; in [11] it was 0%; in assay [12], 1%. The inhibition in assay [13] stood at 0%; in assay [14] it was 0%; in assay [15], 13%; in [16], 0%; in assay [17], 0%; in [18] it was 32%.

As for `COC[C@@H]1CCCN1C(=O)[C@@H]1CCCN1c1nccc(Nc2ccccc2)n1`, the inhibition is 0% in assay [1]; 4% in assay [2]; 4% in [3]; 0% in [4]; 0% in assay [5]; 8% in assay [6]. Also, the inhibition in assay [7] was determined as 1%; in assay [8], 0%; in assay [9], 0%; in assay [10] it was 0%; in assay [11], 0%; in assay [12], 15%. In addition, the inhibition in assay [13] came to 0%; in assay [14] it was 0%; in assay [15], 3%; in [16], 6%; in assay [17], 1%; in assay [18] it was 5%.

As for `Cc1cccc(Nc2nccc(Nc3cccc(C(=O)NCc4ccc(N(C)C)cc4)c3)n2)c1`, the inhibition in [1] worked out at 0%; in [2], 0%; in assay [3], 4%; in assay [4], 0%; in [5], 17%; in assay [6], 24%. For the same molecule, the inhibition in [7] amounted to 0%; in assay [8], 0%; in assay [9], 1%; in [10], 0%; in assay [11] it was 20%; in assay [12], 8%. For the same molecule, the inhibition was determined as 5% in assay [13]; 0% in assay [14]; 11% in [15]; 6% in [16]; 4% in [17]; 33% in assay [18].

Take `Cc1cccc(N(C)c2cc(Nc3cccc(C(=O)N(C)CCc4ccccn4)c3)ncn2)c1`: the inhibition in [1] is 0%; in assay [2] it was 1%; in assay [3], 4%; in [4], 0%; in assay [5], 6%; in assay [6] it was 23%. Moreover, the inhibition in assay [7] came to 0%; in assay [8], 0%; in assay [9] it was 2%; in assay [10], 6%; in [11] it was 30%; in assay [12] it was 0%. Also, the inhibition in assay [13] is 0%; in assay [14], 0%; in assay [15], 49%; in assay [16] it was 4%; in [17], 0%; in [18], 11%.

In the case of `COC(=O)C(CO)NC(=O)[C@@H]1CCCN1c1nccc(Oc2cccc(C)c2)n1` (stereo not given in full), the inhibition stood at 0% in [1]; 0% in assay [2]; 8% in assay [3]; 0% in assay [4]; 6% in assay [5]; 0% in assay [6]. The inhibition came out at 0% in assay [7]; 0% in assay [8]; 0% in assay [9]; 1% in assay [10]; 0% in assay [11]; 0% in assay [12]. Besides, the inhibition in [13] worked out at 0%; in assay [14], 0%; in assay [15], 10%; in assay [16], 0%; in assay [17], 1%; in assay [18] it was 13%.

As for `Cc1cccc(Nc2ncnc3c2CN(C(=O)c2ccc(N(C)C)c4ccccc24)CC3)c1`, the inhibition in assay [1] worked out at 0%; in [2], 2%; in assay [3], 1%; in assay [4], 0%; in assay [5], 7%; in [6] it was 10%. In addition, the inhibition in assay [7] was determined as 0%; in [8] it was 3%; in [9] it was 0%; in [10] it was 0%; in assay [11], 0%; in assay [12], 19%. Moreover, the inhibition turned out to be 0% in assay [13]; 0% in assay [14]; 7% in assay [15]; 6% in assay [16]; 0% in assay [17]; 10% in assay [18].

As for `CN(C)c1ccc(C(=O)N2CCN(c3ncnc4c3CN(Cc3ccccc3)CC4)CC2)c2ccccc12`, the inhibition amounted to 0% in [1]; 0% in assay [2]; 1% in assay [3]; 0% in assay [4]; 0% in assay [5]; 4% in [6]. Besides, the inhibition stood at 0% in [7]; 0% in assay [8]; 4% in assay [9]; 8% in assay [10]; 19% in assay [11]; 0% in assay [12]. Further, the inhibition in [13] worked out at 0%; in assay [14], 0%; in [15], 8%; in assay [16], 2%; in assay [17], 3%; in [18] it was 0%.
